Source: ChEMBL document CHEMBL3091448, “Identification of potent and selective cathepsin S inhibitors containing different central cyclic scaffolds” (J Med Chem, 2013)
The source made the active and inactive calls. The rule behind the calls is not given here.

Key:
Mus musculus [1] = assay: Reduction of ovalbumin-induced IL-2 production in DO10.11 transgenic BALB/c mouse at 50 mg/kg, po administered 30 mins before ovalbumin challenge measured after 4 hrs by luminex single-bead analysis; format: functional, organism-based; design: dose 50 mg/kg
Procedure, shortened: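 DO10.11 BALB/c mice carrying a transgenic ovalbumin-peptide TCR were dosed orally with compound, then challenged iv with 1.0 mg low-endotoxin ovalbumin. Plasma IL-2 was measured at 4 h by Luminex bead assay using two anti-IL-2 antibodies. Groups had n = 8, and reduction was expressed versus the ovalbumin challenge group (ANOVA with Dunnett test).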

Cathepsin S [2] = target: Cathepsin S (Mus musculus, UniProt O70370); assay: Inhibition of mouse cathepsin-S using Z-Val-Val-Arg-AMC as substrate up to 20 mins by fluorescence assay
Sequence of Cathepsin S (Mus musculus, UniProt O70370) (O70370 whole entry): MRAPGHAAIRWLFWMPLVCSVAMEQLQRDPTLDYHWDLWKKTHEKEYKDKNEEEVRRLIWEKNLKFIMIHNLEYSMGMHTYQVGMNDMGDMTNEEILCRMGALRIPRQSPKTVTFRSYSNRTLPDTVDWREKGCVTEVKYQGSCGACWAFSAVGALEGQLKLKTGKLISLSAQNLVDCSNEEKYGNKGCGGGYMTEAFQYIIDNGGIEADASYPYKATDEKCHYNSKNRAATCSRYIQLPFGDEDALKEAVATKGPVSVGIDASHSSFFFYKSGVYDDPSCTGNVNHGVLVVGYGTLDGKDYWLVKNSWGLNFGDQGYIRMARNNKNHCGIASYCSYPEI
Procedure, shortened: (§1)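 Fluorogenic quenched-peptide cleavage assay. Enzymes at 1 nM in 100 mM potassium phosphate pH 6.5, 5 mM EDTA-Na, 0.001% Triton X-100 and 5 mM DTT. Enzyme was added to the compound dilutions, then 20 μM substrate started the reaction: Z-Val-Val-Arg-AMC, or Z-Leu-Arg-AMC for CatK. Fluorescence (ex 360/em 465 nm) was read over 20 min. IC50 is the mean of ≥2 independent experiments.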

Cathepsin S [3] = target: Cathepsin S (Homo sapiens, UniProt P25774); assay: Inhibition of human cathepsin-S using Z-Val-Val-Arg-AMC as substrate up to 20 mins by fluorescence assay; procedure, shortened: as §1
Sequence of Cathepsin S (Homo sapiens, UniProt P25774) (P25774 whole entry): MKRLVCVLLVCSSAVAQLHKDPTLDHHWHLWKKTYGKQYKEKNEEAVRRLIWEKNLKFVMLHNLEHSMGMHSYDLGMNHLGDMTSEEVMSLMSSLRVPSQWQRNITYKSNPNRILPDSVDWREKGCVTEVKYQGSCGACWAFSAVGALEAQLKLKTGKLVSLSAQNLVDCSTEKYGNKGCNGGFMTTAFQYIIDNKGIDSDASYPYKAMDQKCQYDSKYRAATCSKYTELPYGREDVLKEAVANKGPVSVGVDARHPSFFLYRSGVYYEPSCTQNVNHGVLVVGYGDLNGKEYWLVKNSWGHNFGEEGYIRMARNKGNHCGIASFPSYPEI

Procathepsin L = Procathepsin L (Homo sapiens, UniProt P07711); assay: Inhibition of human cathepsin-L using Z-Val-Val-Arg-AMC as substrate up to 20 mins by fluorescence assay; procedure, shortened: as §1
Sequence of Procathepsin L (P07711 whole entry): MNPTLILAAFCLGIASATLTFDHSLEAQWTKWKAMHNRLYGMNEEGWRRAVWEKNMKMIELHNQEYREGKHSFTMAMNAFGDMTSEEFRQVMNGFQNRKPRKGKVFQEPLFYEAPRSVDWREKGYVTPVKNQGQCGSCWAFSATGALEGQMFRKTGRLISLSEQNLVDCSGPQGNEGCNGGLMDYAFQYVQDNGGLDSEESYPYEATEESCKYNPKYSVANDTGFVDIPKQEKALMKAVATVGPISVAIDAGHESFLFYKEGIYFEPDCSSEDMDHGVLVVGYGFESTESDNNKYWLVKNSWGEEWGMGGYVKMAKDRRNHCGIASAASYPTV

[4] = Metabolic stability in NMRI mouse plasma assessed as compound remaining at 1000 ng/mL after 4 hrs; format: ADME, cell-free; conditions: read-out: Stability
Procedure, shortened: (§2)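 Heparinized pooled NMRI mouse plasma was spiked with compound at 1000 ng/mL and incubated at 37 °C in an orbital shaker. Aliquots (n = 3 per time point) were taken at 2 min, 1 h and 4 h and analysed by LC−MS/MS.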

[5] = Plasma concentration in DO10.11 transgenic BALB/c mouse at 50 mg/kg, po administered 30 mins before ovalbumin challenge measured after 4 hrs; format: ADME, organism-based; design: dose 50 mg/kg, route oral
Cathepsin B = Cathepsin B (Homo sapiens, UniProt P07858); assay: Inhibition of human cathepsin-B using Z-Val-Val-Arg-AMC as substrate up to 20 mins by fluorescence assay; procedure, shortened: as §1
[6] = Half life in C57Bl/6 mouse at 9 mg/kg, po; format: ADME, organism-based; design: dose 9 mg/kg, route oral; conditions: in vivo
Procedure, shortened: (§3)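 Male C57Bl/6 mice, 8 weeks old, 24−29 g. Dosing was by oral gavage at 9 mg/kg as an aqueous microsuspension in gelatin/NaCl (7.5%/0.62%), or by iv bolus at 2 mg/kg in aqueous NaCl/30% 1-methyl-2-pyrrolidone. Terminal blood (n = 2 per time point) was collected into EDTA tubes and spun at 4 °C to obtain plasma. Plasma levels were measured by LC−MS/MS after acetonitrile precipitation. Values are the mean of two experiments.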

Plasma = assay: Metabolic stability in human plasma assessed as compound remaining at 1000 ng/mL after 5 hrs; format: ADME, cell-free
Mus musculus [7] = assay: Dose normalized AUC in C57Bl/6 mouse at 9 mg/kg, po; format: ADME, organism-based; design: dose 9 mg/kg, route oral; conditions: in vivo; procedure, shortened: as §3
A20 = assay: Inhibition of ovalbumin-induced antigen presentation in mouse A20 cells treated 1 hr before ovalbumin addition incubated for 16 hrs followed by co-cultured with DO10.10 T-cell hybridoma cells for 24 hrs assessed as IL-2 production by luminex single-bead analysis; format: functional, cell-based
Procedure, shortened: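 A20 cells were seeded at 3 × 10⁵/mL and preincubated with compound for 1 h. Ovalbumin was then added (5 mg/mL final) for 16 h. Cells were washed three times with PBS, then DO10.10 T-cell hybridoma cells (2 × 10⁵/mL) were added. After 24 h, IL-2 was quantified by Luminex single-bead assay using two anti-IL-2 antibodies. IC50 is the mean of ≥2 independent experiments.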

[8] = Clearance in C57Bl/6 mouse at 2 mg/kg, iv and 9 mg/kg, po; format: ADME, organism-based; conditions: in vivo; procedure, shortened: as §3
Mus musculus [9] = assay: Dose normalized AUC in C57Bl/6 mouse at 2 mg/kg, iv; format: ADME, organism-based; design: dose 2 mg/kg, route intravenous; conditions: in vivo; procedure, shortened: as §3
[10] = Volume of distribution at steady state in C57Bl/6 mouse at 2 mg/kg, iv and 9 mg/kg, po; format: ADME, organism-based; conditions: in vivo, read-out: Vdss; procedure, shortened: as §3
[11] = Half life in C57Bl/6 mouse at 2 mg/kg, iv; format: ADME, organism-based; design: dose 2 mg/kg, route intravenous; conditions: in vivo; procedure, shortened: as §3
[12] = Oral bioavailability in C57Bl/6 mouse at 9 mg/kg; format: ADME, organism-based; conditions: in vivo; procedure, shortened: as §3
Cathepsin K = target: T1, Cathepsin K (Homo sapiens, UniProt P43235); assay: Inhibition of human cathepsin-K using Z-Leu-Arg-AMC as substrate up to 20 mins by fluorescence assay; procedure, shortened: as §1
T1 sequence (P43235 whole entry): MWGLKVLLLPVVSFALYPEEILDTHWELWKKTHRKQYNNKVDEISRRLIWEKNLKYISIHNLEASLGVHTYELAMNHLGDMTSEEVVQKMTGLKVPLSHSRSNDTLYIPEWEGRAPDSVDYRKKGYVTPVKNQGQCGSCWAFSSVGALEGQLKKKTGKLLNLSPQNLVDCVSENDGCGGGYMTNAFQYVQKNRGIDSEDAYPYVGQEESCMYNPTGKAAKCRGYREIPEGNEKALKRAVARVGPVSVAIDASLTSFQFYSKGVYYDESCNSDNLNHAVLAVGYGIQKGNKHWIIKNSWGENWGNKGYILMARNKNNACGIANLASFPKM

[13] = Drug degradation in NMRI mouse plasma at 1000 ng/mL after 4 hrs; format: ADME, cell-free; conditions: read-out: Drug degradation; procedure, shortened: as §2

Row | SMILES | Activity (Mus musculus [1]) | IC50 (Cathepsin S [2]) [nM] | IC50 (Cathepsin S [3]) [nM] | IC50 (Procathepsin L) [nM] | remaining at 4 h, 1000 ng/mL [4] [%] | concentration at 4 h [5] [ng/mL] | IC50 (Cathepsin B) [nM] | half-life [6] [h] | Stability (Plasma) | AUC/dose (Mus musculus [7]) [ng·h/mL] | IC50 (A20) [nM] | clearance [8] [mL/min/kg] | AUC/dose (Mus musculus [9]) [ng·h/mL] | Vd [10] [L/kg] | half-life [11] [h] | bioavailability [12] [%] | IC50 (Cathepsin K) [nM] | metabolised at 4 h, 1000 ng/mL [13] [%]
1 | N#CC1(NC(=O)[C@@H]2C[C@@H](S(=O)(=O)c3ccccc3C(F)(F)F)CN2)CC1 | inactive | 6 | 2 | > 25000 | 51 | 2050 | > 25000 | 0.9 | Stable | 7200 | 58 | 1.6 | 10400 | 0.13 | 1.1 | 69 | > 25000 | 
2 | N#CC1(NC(=O)[C@@H]2C[C@@H](S(=O)(=O)c3ccccc3Cl)CN2C(=O)c2ccccc2)CC1 |  | 1 | 0.8 | 6800 |  |  | 35200 |  |  |  | 15 |  |  |  |  |  | > 25000 | > 90
